Tests used:
[1] = Antioxidant activity assessed as inhibition of xanthine-xanthine oxidase generated superoxide anion radical production by NBT reduction assay; type: functional
Method in brief: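 Superoxide produced by xanthine/xanthine oxidase. Final reaction contained xanthine 40 μM, xanthine oxidase 0.05 unit/mL, NBT 50 μM (in 20 mM phosphate buffer, pH 7.4) and graded sample concentrations. Incubated 37 °C for 20 min after adding enzyme. Absorbance read at 560 nm against blanks. Values are means of triplicate determinations.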

[2] = tested on: Radical scavenging activity; assay: Antioxidant activity assessed as DPPH radical scavenging activity after 30 mins; type: functional
Method in brief: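 Test samples at 5−100 μg/mL (120 μL) combined with 30 μL of 0.75 mM DPPH in MeOH, in triplicate. Shaken in the dark at room temperature for 30 min, then absorbance read at 517 nm. Scavenging (%) = (1 − As/A0) × 100. IC50 is the concentration giving 50% DPPH inhibition. Trolox (5−100 μM) served as positive control.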

Row | SMILES | IC50 [1] [µM] | IC50 [2] [µM]
1 | O=C(CCc1ccc(O)c(O)c1)NCCc1ccc(O)cc1 | 30.2 | 61.2
2 | COc1cc(/C=C(/C(=O)NCCCCNC(C)=O)c2cc(O)c(O)cc2CCC(=O)NCCc2ccc(O)cc2)ccc1O | 56.5 | 65.2
3 | COc1cc(O)cc([C@H]2Oc3ccc(/C=C\C(=O)NCCc4ccc(O)cc4)cc3O[C@@H]2C(=O)NCCc2ccc(O)cc2)c1 (relative stereo) | 44.1 | 48.2
4 | COc1cc(O)cc([C@H]2Oc3ccc(/C=C/C(=O)NCCc4ccc(O)cc4)cc3O[C@@H]2C(=O)NCCc2ccc(O)cc2)c1 (relative stereo) | 46.4 | 49.8
5 | COc1ccc(/C=C/C(=O)NCCc2ccc(O)cc2)cc1O | 48.8 | 67.7
6 | O=C(/C=C/c1ccc(O)c(O)c1)NCCc1ccc(O)cc1 | 44.1 | 47.6
7 | Cc1c(C)c2c(c(C)c1O)CCC(C)(C(=O)O)O2 (stereo not given) [TROLOX] | 27.2 | 33.5
8 | COc1cc([C@H]2Oc3ccc(/C=C\C(=O)NCCc4ccc(O)cc4)cc3O[C@@H]2CO)ccc1O (relative stereo) | 49.9 | 54.1

More lines, in order of falling IC50 [1], values ahead:

Row | IC50 [1] [µM] | IC50 [2] [µM] | SMILES
9 | 58 | 67 | COc1cc2c(c(OC)c1O)[C@H](c1ccc(O)c(O)c1)[C@@H](C(=O)NCCc1ccc(O)cc1)C(C(=O)NCCCCNC(C)=O)=C2 (relative stereo)
10 | 52.7 | 64.7 | COc1cc(/C=C(/C(=O)NCCCCNC(C)=O)c2cc(O)c(O)cc2CCC(=O)NCCc2ccc(O)cc2)cc(OC)c1O
11 | 52.6 | 63.5 | O=C(/C=C/c1ccc(O)cc1)NCCc1ccc(O)cc1 [N-P-COUMAROYL TYRAMINE]
12 | 50.1 | 46.5 | COc1cc2c(c(OC)c1O)C(c1ccc(O)c(O)c1)C(C(=O)NCCc1ccc(O)cc1)C(C(=O)NCCc1ccc(O)cc1)=C2 (stereo not given)
13 | 49.9 | 57.1 | COc1cc(/C=C(/C(=O)NCCc2ccc(O)cc2)c2cc(O)c(O)cc2CCC(=O)NCCc2ccc(O)cc2)cc(OC)c1O
14 | 44.4 | 55.2 | COc1cc([C@H]2Oc3ccc(/C=C/C(=O)NCCc4ccc(O)cc4)cc3O[C@@H]2CO)ccc1O (relative stereo)
15 | 22.2 | 61.2 | COc1cc(/C=C\C(=O)NCC(O)c2ccc(O)cc2)ccc1O (stereo not given)
